Measurements as given in ChEMBL document CHEMBL1149790, “Synthesis of some novel thiourea derivatives obtained from 5-[(4-aminophenoxy)methyl]-4-alkyl/aryl-2,4-dihydro-3H-1,2,4-triazole-3-thiones and evaluation as antiviral/anti-HIV and anti-tuberculosis agents” (Eur J Med Chem, 2008).
In brackets after ≈: the same amount, converted by molar mass.

Key:
[1] = tested on: Sindbis virus; test: Antiviral activity against Sindbis virus in african green monkey Vero cells assessed as reduction of virus-induced cytopathogenicity; assay type: functional
How it was run: (§1)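 Confluent cell monolayers (E6SM, HEL, HeLa or Vero, per line) inoculated with 100 CCID50 virus; 1 h adsorption, residual virus removed, then incubated with compound at 400, 200, 100 … µg/ml. Cytopathicity scored once complete in untreated virus controls; MIC = concentration inhibiting virus-induced cytopathicity.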

[2] = tested on: Human immunodeficiency virus 2; test: Antiviral activity against HIV2 ROD in human MT4 cells assessed as protection against virus-induced cytopathogenicity by MTT assay; assay type: functional, organism-based; design: Activity: concentration or dose not given beside the values; conditions: for IC50: Human immunodeficiency virus 2, ROD, MT4
How it was run: (§2)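 MT-4 cells at 6 × 10⁵ cells/ml infected with HIV-1 IIIB or HIV-2 ROD at 100–300 CCID50; compounds in serial five-fold dilutions, triplicate mock- and virus-infected wells. MTT viability read at 540 and 690 nm after 5 days, median OD of three wells; EC50 = 50% protection from viral cytopathic effect.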

[3] = tested on: Human alphaherpesvirus 2; test: Antiviral activity against HSV2 G in human HEL cells assessed as reduction of virus-induced cytopathogenicity; assay type: functional; conditions: Human alphaherpesvirus 2, G; how it was run: as §1
[4] = tested on: Human alphaherpesvirus 1; test: Antiviral activity against HSV1 KOS in human HEL cells assessed as reduction of virus-induced cytopathogenicity; assay type: functional; conditions: Human alphaherpesvirus 1, KOS; how it was run: as §1
[5] = Cytotoxicity against human E6SM cells; assay type: cell-based; conditions: E6SM cells
How it was run: (§3)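 Uninfected cell cultures exposed to test compounds alongside antiviral assays; minimum cytotoxic concentration (MCC) = concentration causing a microscopically detectable alteration of cell morphology.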

[6] = tested on: Human respirovirus 3; test: Antiviral activity against Parainfluenza 3 virus in african green monkey Vero cells assessed as reduction of virus-induced cytopathogenicity; assay type: functional; how it was run: as §1
[7] = tested on: Vero; test: Cytotoxicity against african green monkey Vero cells; assay type: cell-based; conditions: chlorocebus sabaeus; how it was run: as §3
[8] = tested on: Vesicular stomatitis virus; test: Antiviral activity against in Vesicular stomatitis virus in human E6SM cells assessed as reduction of virus-induced cytopathogenicity; assay type: functional; how it was run: as §1
[9] = Cytotoxicity against human HeLa cells; assay type: cell-based; how it was run: as §3
[10] = tested on: Coxsackievirus B4; test: Antiviral activity against Coxsackie virus B4 in human HeLa cells assessed as inhibition of virus-induced cytopathogenicity; assay type: functional; conditions: Enterovirus B; how it was run: as §1
[11] = tested on: Coxsackievirus B4; test: Antiviral activity against Coxsackie virus B4 in african green monkey Vero cells assessed as reduction of virus-induced cytopathogenicity; assay type: functional; conditions: Enterovirus B; how it was run: as §1
[12] = tested on: Punta Toro virus; test: Antiviral activity against Punta Toro virus in african green monkey Vero cells assessed as reduction of virus-induced cytopathogenicity; assay type: functional; how it was run: as §1
[13] = tested on: Human alphaherpesvirus 1; test: Antiviral activity against HSV1 KOS in human E6SM cells assessed as reduction of virus-induced cytopathogenicity; assay type: functional; conditions: Human alphaherpesvirus 1, KOS; how it was run: as §1
[14] = tested on: Mammalian orthoreovirus 1; test: Antiviral activity against Reo virus 1 in african green monkey Vero cells assessed as reduction of virus-induced cytopathogenicity; assay type: functional; how it was run: as §1
[15] = tested on: Vesicular stomatitis virus; test: Antiviral activity against in Vesicular stomatitis virus in human HEL cells assessed as reduction of virus-induced cytopathogenicity; assay type: functional; how it was run: as §1
[16] = tested on: Respiratory syncytial virus; test: Antiviral activity against respiratory syncytial virus in human HeLa cells assessed as inhibition of virus-induced cytopathogenicity; assay type: functional; how it was run: as §1
[17] = tested on: Human alphaherpesvirus 1; test: Antiviral activity against thymidine kinase deficient and acyclovir resistant HSV1 KOS in human E6SM cells assessed as reduction of virus-induced cytopathogenicity; assay type: functional; conditions: Human alphaherpesvirus 1, KOS; how it was run: as §1
[18] = Cytotoxicity against human MT4 cells by MTT assay; assay type: cell-based
How it was run: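 Mock-infected MT-4 cells (6 × 10⁵ cells/ml) with serial five-fold compound dilutions in triplicate; MTT reduction read at 540 and 690 nm after 5 days, median OD of three wells; CC50 = concentration reducing OD540 of mock-infected control by 50%.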

[19] = tested on: Human alphaherpesvirus 1; test: Antiviral activity against thymidine kinase deficient and acyclovir resistant HSV1 KOS in human HEL cells assessed as reduction of virus-induced cytopathogenicity; assay type: functional; conditions: Human alphaherpesvirus 1, KOS; how it was run: as §1
[20] = tested on: Human immunodeficiency virus 1; test: Antiviral activity against HIV1 3B in human MT4 cells assessed as protection against virus-induced cytopathogenicity by MTT assay; assay type: functional, organism-based; design: Activity: concentration or dose not given beside the values; conditions: for IC50: Human immunodeficiency virus 1, 3B, MT4; how it was run: as §2
[21] = tested on: Human alphaherpesvirus 2; test: Antiviral activity against HSV2 G in human E6SM cells assessed as reduction of virus-induced cytopathogenicity; assay type: functional; conditions: Human alphaherpesvirus 2, G; how it was run: as §1
[22] = tested on: Vesicular stomatitis virus; test: Antiviral activity against vesicular stomatitis virus in human HeLa cells assessed as inhibition of virus-induced cytopathogenicity; assay type: functional; how it was run: as §1
[23] = Cytotoxicity against human HEL cells assessed as alteration of cell morphology; assay type: cell-based; how it was run: as §3

C=CCNC(=S)Nc1ccc(-c2n[nH]c(=S)n2CC)cc1
MIC [1]: > 80 µg/mL
Activity [2]: 0%
IC50 [2]: > 57 µg/mL
MIC [3]: 240 µg/mL (≈ 751 µM)
MIC [4]: 240 µg/mL (≈ 751 µM)
MCC [5]: 400 µg/mL
MIC [6]: > 80 µg/mL
Activity [7]: >= 80 ug ml-1
MIC [8]: > 80 µg/mL
MCC [9]: 400 µg/mL
MIC [10]: > 80 µg/mL
MIC [11]: > 80 µg/mL
MIC [12]: 80 µg/mL (≈ 250 µM)
MIC [13]: 240 µg/mL (≈ 751 µM)
MIC [14]: > 80 µg/mL
MIC [15]: > 80 µg/mL
MIC [16]: > 80 µg/mL
MIC [17]: 240 µg/mL (≈ 751 µM)
CC50 [18]: 57 µg/mL (≈ 178 µM)
MIC [19]: 240 µg/mL (≈ 751 µM)
Activity [20]: 8.5%
IC50 [20]: > 57 µg/mL
MIC [21]: 240 µg/mL (≈ 751 µM)
MIC [22]: > 80 µg/mL
MCC [23]: 400 µg/mL

C=CCNC(=S)Nc1ccc(-c2n[nH]c(=S)n2-c2ccccc2)cc1
MIC [1]: > 400 µg/mL
Activity [2]: 0%
IC50 [2]: > 55.1 µg/mL
MIC [3]: > 80 µg/mL
MIC [4]: > 80 µg/mL
MCC [5]: ≥ 80 µg/mL
MIC [6]: > 400 µg/mL
Activity [7]: >= 400 ug ml-1
MIC [8]: > 80 µg/mL
MCC [9]: ≥ 400 µg/mL
MIC [10]: > 400 µg/mL
MIC [11]: > 400 µg/mL
MIC [12]: > 400 µg/mL
MIC [13]: > 80 µg/mL
MIC [14]: > 400 µg/mL
MIC [15]: > 80 µg/mL
MIC [16]: > 400 µg/mL
MIC [17]: > 80 µg/mL
CC50 [18]: 55.1 µg/mL (≈ 150 µM)
MIC [19]: > 80 µg/mL
Activity [20]: 13.5%
IC50 [20]: > 55.1 µg/mL
MIC [21]: > 80 µg/mL
MIC [22]: > 400 µg/mL
MCC [23]: ≥ 80 µg/mL

C=CCNC(=S)Nc1ccc(-c2n[nH]c(=S)n2C)cc1
MIC [1]: > 80 µg/mL
Activity [2]: 1%
IC50 [2]: > 78.2 µg/mL
MIC [3]: 240 µg/mL (≈ 786 µM)
MIC [4]: 240 µg/mL (≈ 786 µM)
MCC [5]: 400 µg/mL
MIC [6]: > 80 µg/mL
Activity [7]: 400 µg/mL
MIC [8]: > 80 µg/mL
MCC [9]: 400 µg/mL
MIC [10]: > 80 µg/mL
MIC [11]: > 80 µg/mL
MIC [12]: > 80 µg/mL
MIC [13]: 240 µg/mL (≈ 786 µM)
MIC [14]: > 80 µg/mL
MIC [15]: > 80 µg/mL
MIC [16]: > 80 µg/mL
MIC [17]: 240 µg/mL (≈ 786 µM)
CC50 [18]: 78.2 µg/mL (≈ 256 µM)
MIC [19]: 240 µg/mL (≈ 786 µM)
Activity [20]: 9.5%
IC50 [20]: > 78.2 µg/mL
MIC [21]: 240 µg/mL (≈ 786 µM)
MIC [22]: > 80 µg/mL
MCC [23]: 400 µg/mL

CNC(=S)Nc1ccc(-c2n[nH]c(=S)n2-c2ccccc2)cc1
MIC [1]: > 80 µg/mL
Activity [2]: 0%
IC50 [2]: > 94.4 µg/mL
MIC [3]: > 80 µg/mL
MIC [4]: 240 µg/mL (≈ 703 µM)
MCC [5]: 400 µg/mL
MIC [6]: > 80 µg/mL
Activity [7]: >= 80 ug ml-1
MIC [8]: > 80 µg/mL
MCC [9]: ≥ 400 µg/mL
MIC [10]: > 400 µg/mL
MIC [11]: > 80 µg/mL
MIC [12]: > 80 µg/mL
MIC [13]: 240 µg/mL (≈ 703 µM)
MIC [14]: > 80 µg/mL
MIC [15]: > 80 µg/mL
MIC [16]: > 400 µg/mL
MIC [17]: 240 µg/mL (≈ 703 µM)
CC50 [18]: 94.4 µg/mL (≈ 276 µM)
MIC [19]: 240 µg/mL (≈ 703 µM)
Activity [20]: 23.5%
IC50 [20]: > 94.4 µg/mL
MIC [21]: > 80 µg/mL
MIC [22]: > 400 µg/mL
MCC [23]: 400 µg/mL
